Consider one compound from paper PMC10316739 (Drug Delivery, 2023).

Molecules are shown by their SMILES.

The conditions of data set [1]: stated in introduction; ref Bethesda, [2012]; cited from earlier work.
In a further data set the test system is luteinizing hormone (LH). The data set can be described thus: Pharmacodynamics: plasma LH. As to conditions: rats, triptorelin 9 μg/kg s.c., ELISA, n = 8. Type of data set: in vivo, female Sprague–Dawley rats. The gist of the method:
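Six-week-old female rats (200 g ± 20 g) with similar cycles were split randomly into two groups of eight. One group received subcutaneous drug solution (9 μg/kg). The other received the microneedle patch (9 μg/kg) on shaved back skin, finger-pressed 3 min before the base was removed. Orbital-plexus blood was taken into heparinised tubes at 0.5–48 h and plasma stored at −80 °C. LH was measured by ELISA kit.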
On the technique in general: ELISA stands for enzyme-linked immunosorbent assay.

A short description of data set [2]: Pharmacokinetics of triptorelin in rats. Type of data set: in vivo, female Sprague–Dawley rats. In a few lines: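 Female rats aged 6 weeks were randomised into two groups (n = 8). One group received a 9 μg/kg subcutaneous solution and the other a 9 μg/kg microneedle patch on shaved back skin, pressed 3 min. Heparinised orbital-plexus blood was sampled at 0.5, 1, 2, 4, 8, 24 and 48 h. Plasma was centrifuged, stored at −80 °C and assayed by LC–MS/MS. PK parameters were computed from concentration–time profiles.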

Setting [3] is: female, Sprague-Dawley, rat, plasma, sc, 9 ug/kg.

On to `CC(C)C[C@H](NC(=O)[C@@H](Cc1c[nH]c2ccccc12)NC(=O)[C@H](Cc1ccc(O)cc1)NC(=O)[C@H](CO)NC(=O)[C@H](Cc1c[nH]c2ccccc12)NC(=O)[C@H](Cc1c[nH]cn1)NC(=O)[C@@H]1CCC(=O)N1)C(=O)N[C@@H](CCCNC(=N)N)C(=O)N1CCC[C@H]1C(=O)NCC(N)=O` [triptorelin, Triptorelin acetate], for which, in data set [1], the “enhanced activity compared with GnRH” value was 100 fold. The “plasma LH levels at 48 h” value in the data set with luteinizing hormone (LH) is given as “returned to a normal physiological state”. Also, in data set [2] (setting [3]), the AUC(0-t) – broadly, exposure summed from dosing to a finite time, without extrapolation to infinity – came out at 8.65 ± 0.41 ng·h/mL; the highest level (Cmax) was 10.5 ± 0.6 ng/mL; the time of peak concentration (Tmax) (in general, the time at which the peak concentration occurs) amounted to 0.5 h; the half-life (usually how long it takes for the measured level to halve) was 2.11 ± 0.05 h. In data set [2] (rats, 9 μg/kg s.c., 24 h, LC–MS/MS), the “triptorelin concentration in plasma at 24 h” value was “could not be detected”.
